Assay results pooled from the literature.
Protocols differ between the studies behind these lines.
Read-out: chemical stability

Nc1nc2c(nc([N+](=O)[O-])n2[C@@H]2O[C@H](CO)[C@@H](O)[C@H]2O)c(=O)[nH]1 has a half-life of 5.35 h (HPLC; aqueous buffer; 500 µM; pH 2).
Cc1cccc(C(=O)Oc2cnnc3ccc([N+](=O)[O-])cc23)c1 has a half-life of 0.698 h (aqueous buffer; pH 7.3).
Cc1ccc(S(=O)(=O)NCC2CCN(C(=O)OC(C(F)(F)F)C(F)(F)F)CC2)cc1 has a half-life of 1.24 h (HPLC; aqueous buffer; 167 µM; pH 7.4).
With CO[C@@H]1[C@H](O)[C@@H](CO)O[C@H]1n1c([N+](=O)[O-])nc2c(=O)[nH]c(N)nc21 the half-life was 11 h (HPLC; aqueous buffer; 500 µM; pH 2).
The half-life of Cc1cccc(C(=O)n2ncc(=O)c3cc([N+](=O)[O-])ccc32)c1 is reported as 0.55 h (aqueous buffer; pH 7.3).
Cc1cn([C@H]2C=C[C@@H](CO)O2)c(=O)[nH]c1=O gave a half-life of over 40 h (HPLC; aqueous buffer; 920 µM; pH 7.3).
The half-life of O=C(OC(C(F)(F)F)C(F)(F)F)N1CCC(CNS(=O)(=O)c2ccc(Cl)cc2)CC1 is reported as 6.86 h (HPLC; aqueous buffer; 167 µM; pH 7.4).
For CO[C@@H](C[C@H]1C(C)=CC[C@@H]2[C@]3(C)C[C@H](O[C@@H]4O[C@@H](C)[C@H](OC(=O)c5cccc(O)c5)[C@@H](O[C@@H]5O[C@H](CO)[C@@H](O)[C@H](O)[C@H]5NC(C)=O)[C@H]4O)[C@@H](O)C(C)(C)[C@H]3CC[C@]21C)[C@H](N)C(=O)O.O=C(O)C(F)(F)F, the half-life was over 8 h (simulated intestinal fluid; 1 µM; pH 6.8).
For Cn1nnc2c(-c3ccccc3)ncn2c1=O, the half-life was over 20 h (HPLC; PBS; pH 7.4).
For COc1cc(/C=C/C(=O)CC(=O)/C=C/c2ccc(O)c(OC)c2)ccc1O, the half-life was 0.9 h (HPLC; culture medium; 10 µM).
CCOC(=O)c1nn(C(=O)C2CC2)c2ccccc2c1=O gave a half-life of 1.44 h (aqueous buffer; pH 7.3).
With COc1ccc(OC)c(/C=C2\CC/C(=C\c3ccc(O)c(OC)c3)C2=O)c1 the half-life was 2.6 h (HPLC; culture medium; 10 µM).
COc1ccc(S(=O)(=O)NCC2CCN(C(=O)OC(C(F)(F)F)C(F)(F)F)CC2)cc1 gave a half-life of 2.58 h (HPLC; aqueous buffer; 167 µM; pH 7.4).
